Measurements reported in ChEMBL document CHEMBL3232894, “Discovery of AMG 925, a FLT3 and CDK4 dual kinase inhibitor with preferential affinity for the activated state of FLT3” (J Med Chem, 2014).
The source made the active and inactive calls. The calls are words filed in the database; no cut-off is given here.

Legend:
[1] = biological target: Cyclin-dependent kinase 4/cyclin D1 (Homo sapiens, UniProt P11802); test: Inhibition of CDK4/cyclin D1 (unknown origin) using Rb as substrate after 60 mins by scintillation counting analysis in presence of [r-33P]ATP; assay type: protein-complex assay
Cyclin-dependent kinase 4/cyclin D1, sequence (P11802 whole entry): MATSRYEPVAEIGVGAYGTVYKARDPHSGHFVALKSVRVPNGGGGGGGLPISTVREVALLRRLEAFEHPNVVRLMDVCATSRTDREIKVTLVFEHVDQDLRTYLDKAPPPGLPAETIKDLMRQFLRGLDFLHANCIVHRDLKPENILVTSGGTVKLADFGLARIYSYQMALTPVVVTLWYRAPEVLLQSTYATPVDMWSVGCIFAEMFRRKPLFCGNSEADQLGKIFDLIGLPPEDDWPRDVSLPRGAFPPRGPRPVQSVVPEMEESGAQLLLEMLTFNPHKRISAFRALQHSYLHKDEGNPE
Cyclin-dependent kinase 4/cyclin D1, sequence (P24385 whole entry, further chain): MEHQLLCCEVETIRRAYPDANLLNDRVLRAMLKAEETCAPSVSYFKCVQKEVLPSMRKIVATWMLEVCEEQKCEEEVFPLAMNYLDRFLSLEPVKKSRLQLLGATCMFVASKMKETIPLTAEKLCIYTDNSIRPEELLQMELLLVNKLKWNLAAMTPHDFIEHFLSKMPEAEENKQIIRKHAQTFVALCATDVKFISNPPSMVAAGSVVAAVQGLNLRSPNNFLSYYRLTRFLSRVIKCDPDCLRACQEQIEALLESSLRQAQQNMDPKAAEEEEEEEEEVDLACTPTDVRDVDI

[2] = biological target: Cyclin-dependent kinase 1/cyclin B1 (Homo sapiens, UniProt P06493); test: Inhibition of CDK1/cyclin B (unknown origin) using histone H1 as substrate after 60 mins by scintillation counting analysis in presence of [r-33P]ATP; assay type: protein-complex assay
Cyclin-dependent kinase 1/cyclin B1, sequence (P06493 whole entry, the tested form may be a part): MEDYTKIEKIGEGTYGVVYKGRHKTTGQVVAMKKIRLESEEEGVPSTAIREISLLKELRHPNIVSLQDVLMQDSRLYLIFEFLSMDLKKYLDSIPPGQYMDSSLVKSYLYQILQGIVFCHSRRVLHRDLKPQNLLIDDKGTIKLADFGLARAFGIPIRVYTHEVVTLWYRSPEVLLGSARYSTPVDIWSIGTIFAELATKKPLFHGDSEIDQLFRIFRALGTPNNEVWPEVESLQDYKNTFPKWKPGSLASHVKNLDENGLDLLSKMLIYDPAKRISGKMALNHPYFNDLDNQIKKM
Cyclin-dependent kinase 1/cyclin B1, sequence (P14635 whole entry, further chain, the tested form may be a part): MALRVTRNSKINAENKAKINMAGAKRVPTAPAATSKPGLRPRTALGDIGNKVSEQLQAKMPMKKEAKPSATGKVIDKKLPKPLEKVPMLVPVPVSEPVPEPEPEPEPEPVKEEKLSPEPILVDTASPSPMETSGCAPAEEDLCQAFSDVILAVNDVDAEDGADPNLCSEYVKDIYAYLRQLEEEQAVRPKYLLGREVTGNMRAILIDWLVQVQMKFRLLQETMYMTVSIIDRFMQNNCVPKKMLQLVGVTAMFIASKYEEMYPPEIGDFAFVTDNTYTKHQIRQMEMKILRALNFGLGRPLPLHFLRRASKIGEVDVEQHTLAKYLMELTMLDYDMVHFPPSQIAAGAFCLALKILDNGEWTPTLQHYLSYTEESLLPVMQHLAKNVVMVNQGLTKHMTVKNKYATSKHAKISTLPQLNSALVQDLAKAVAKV

[3] = biological target: T1, Receptor-type tyrosine-protein kinase FLT3 (Homo sapiens, UniProt P36888); test: Inhibition of GST-fused human FLT3 cytoplasmic domain (amino acids 564 to 993) using Ulight-JAK1 as substrate after 1 hr by TR-FRET assay
T1 sequence (P36888 whole entry): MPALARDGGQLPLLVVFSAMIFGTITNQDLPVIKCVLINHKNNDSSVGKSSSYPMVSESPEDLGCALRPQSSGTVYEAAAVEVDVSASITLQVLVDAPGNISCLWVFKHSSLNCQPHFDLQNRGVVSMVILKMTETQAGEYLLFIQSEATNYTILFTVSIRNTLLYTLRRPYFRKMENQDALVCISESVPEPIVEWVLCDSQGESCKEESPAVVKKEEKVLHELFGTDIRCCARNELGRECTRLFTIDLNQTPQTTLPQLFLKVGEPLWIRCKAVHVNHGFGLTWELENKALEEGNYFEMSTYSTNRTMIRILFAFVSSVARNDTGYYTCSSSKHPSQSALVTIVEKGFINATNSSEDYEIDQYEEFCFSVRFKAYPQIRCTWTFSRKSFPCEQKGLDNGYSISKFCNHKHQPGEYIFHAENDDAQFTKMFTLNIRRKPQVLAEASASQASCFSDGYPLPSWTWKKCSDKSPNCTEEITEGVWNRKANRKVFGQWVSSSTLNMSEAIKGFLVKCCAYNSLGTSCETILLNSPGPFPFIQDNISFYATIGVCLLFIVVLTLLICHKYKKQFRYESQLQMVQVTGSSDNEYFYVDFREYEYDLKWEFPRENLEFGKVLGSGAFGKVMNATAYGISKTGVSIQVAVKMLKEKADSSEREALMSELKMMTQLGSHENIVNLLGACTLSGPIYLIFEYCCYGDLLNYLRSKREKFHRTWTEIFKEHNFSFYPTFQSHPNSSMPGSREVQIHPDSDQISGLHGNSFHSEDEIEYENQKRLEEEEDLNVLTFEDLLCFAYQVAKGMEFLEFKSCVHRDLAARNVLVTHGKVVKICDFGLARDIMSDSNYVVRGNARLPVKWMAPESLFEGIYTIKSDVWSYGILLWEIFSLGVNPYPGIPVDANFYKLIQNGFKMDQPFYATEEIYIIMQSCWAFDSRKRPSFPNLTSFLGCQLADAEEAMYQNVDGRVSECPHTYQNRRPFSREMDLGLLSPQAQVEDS

[4] = test system: MOLM-13; test: Antiproliferative activity against human MOLM13 cells harboring FLT3 ITD mutant assessed as incorporation of [3H]thymidine into DNA after 72 hrs by beta-plate counting analysis; assay type: functional, cell-based
[5] = Antiproliferative activity against Rb-negative human MDA-MB-436 cells assessed as incorporation of [3H]thymidine into DNA after 72 hrs by beta-plate counting analysis; assay type: functional
[6] = Clearance in iv dosed rat; assay type: ADME, organism-based; conditions: in vivo
Summary of the method: (§1)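 Intravenous and oral (gavage, solution) PK in rat, dog and cynomolgus monkey. The rat vehicle for both routes was water/acetate/tween at pH 4, 96/3/1 (v/v/v). Dog and monkey iv doses used 40% PG aqueous solution at pH 2, and their oral doses used 20% captisol aqueous solution.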

[7] = Oral bioavailability in rat; assay type: ADME, organism-based; conditions: in vivo; summary of the method: as §1
[8] = Drug uptake in CrTac:NCR-Foxn1nu (NCR) nude mouse at 150 mg/kg, po after 3 hrs; assay type: ADME, organism-based; parameters: dose 150 mg/kg, route oral; conditions: in vivo, read-out: Drug uptake
Summary of the method: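 Total plasma drug concentration in mouse PK studies, taken 3 h after a 150 mg/kg oral dose.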

[9] = test system: COLO 205; test: Antiproliferative activity against Rb-positive human COLO205 cells assessed as incorporation of [14C]thymidine into DNA after 72 hrs by beta-plate counting analysis
[10] = test system: U-937; test: Antiproliferative activity against human U937 cells assessed as incorporation of [3H]thymidine into DNA after 72 hrs by beta-plate counting analysis
[11] = test system: U-937; test: Induction of apoptosis in human U937 cells harboring wild type FLT3 at 1 uM after 48 hrs by Annexin V/Sytox Green staining based flow cytometry; assay type: functional
Summary of the method: (§2)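 MOLM13, sorafenib-resistant MOLM13 and U937 cells were each exposed to compound at 1 μM for 48 h. Cells were then stained with Annexin V/Sytox Green and analysed by flow cytometry. Readout is apoptotic cells as a percentage of all cells analysed.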

[12] = test system: MOLM-13; test: Induction of apoptosis in human MOLM13 cells harboring FLT3 ITD mutant at 1 uM after 48 hrs by Annexin V/Sytox Green staining based flow cytometry; assay type: functional; summary of the method: as §2
[13] = test system: MOLM-13; test: Induction of apoptosis in sorafenib-resistant human MOLM13 cells harboring FLT3 ITD+D835Y mutant at 1 uM after 48 hrs by Annexin V/Sytox Green staining based flow cytometry; assay type: functional; summary of the method: as §2
[14] = test system: MOLM-13; test: cells; conditions: Homo sapiens
[15] = organism: Homo sapiens; test: Selectivity ratio of IC50 for CDK1/cyclin B (unknown origin) to IC50 for CDK4/cyclin D1 (unknown origin)
[16] = biological target: Receptor-type tyrosine-protein kinase FLT3 (Homo sapiens, UniProt P36888, ITD); test: Inhibition of FLT3 ITD mutant in human MOLM13 cells assessed as inhibition of STAT5 phosphorylation at Tyr694 after 24 hrs; assay type: cell-based, MOLM-13
[17] = biological target: Cyclin-dependent kinase 4 (Homo sapiens, UniProt P11802); test: Inhibition of CDK4 in human MOLM13 cells assessed as inhibition of Rb phosphorylation at Ser780 after 24 hrs; assay type: cell-based, MOLM-13
Cyclin-dependent kinase 4, sequence (P11802 whole entry): as the sequence (P11802 whole entry) above

[18] = test system: Tumour; test: Decrease in Rb phosphorylation at Ser780 in tumor of po dosed CrTac:NCR-Foxn1nu (NCR) nude mouse xenografted with human MOLM13 cells after 24 hrs; assay type: functional, organism-based; conditions: Neoplasm, MOLM-13
Summary of the method: (§3)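 MOLM13 tumor-bearing mice received a single oral dose of 50, 75 or 150 mg/kg. Tumors were harvested at 3, 6 and 24 h, and lysates were assayed for pSTAT5 and pRb. Unbound plasma levels were measured at the same time points. Results are mean ± SEM, n = 3 per group and n = 6 for vehicle.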

[19] = test system: Tumour; test: Decrease in STAT5 phosphorylation at Tyr694 in tumor of CrTac:NCR-Foxn1nu (NCR) nude mouse xenografted with human MOLM13 cells at 150 mg/kg, po after 3 hrs; assay type: functional, organism-based; parameters: dose 150 mg/kg; conditions: Neoplasm, MOLM-13; summary of the method: as §3
[20] = test system: Mus musculus; test: Unbound Cmax in CrTac:NCR-Foxn1nu (NCR) nude mouse xenografted with human MOLM13 cells at 150 mg/kg, po; assay type: ADME, organism-based, MOLM-13; parameters: dose 150 mg/kg, route oral; conditions: in vivo
[21] = Total Cmax in rat at 2 mg/kg, po; assay type: ADME, organism-based; parameters: dose 2 mg/kg, route oral; conditions: in vivo
[22] = AUC in rat at 2 mg/kg, po; assay type: ADME, organism-based; parameters: dose 2 mg/kg, route oral; conditions: plasma
[23] = biological target: Cytochrome P450 3A4 (Homo sapiens, UniProt P08684); test: Inhibition of CYP3A4 (unknown origin); assay type: ADME
Cytochrome P450 3A4, sequence (P08684 whole entry): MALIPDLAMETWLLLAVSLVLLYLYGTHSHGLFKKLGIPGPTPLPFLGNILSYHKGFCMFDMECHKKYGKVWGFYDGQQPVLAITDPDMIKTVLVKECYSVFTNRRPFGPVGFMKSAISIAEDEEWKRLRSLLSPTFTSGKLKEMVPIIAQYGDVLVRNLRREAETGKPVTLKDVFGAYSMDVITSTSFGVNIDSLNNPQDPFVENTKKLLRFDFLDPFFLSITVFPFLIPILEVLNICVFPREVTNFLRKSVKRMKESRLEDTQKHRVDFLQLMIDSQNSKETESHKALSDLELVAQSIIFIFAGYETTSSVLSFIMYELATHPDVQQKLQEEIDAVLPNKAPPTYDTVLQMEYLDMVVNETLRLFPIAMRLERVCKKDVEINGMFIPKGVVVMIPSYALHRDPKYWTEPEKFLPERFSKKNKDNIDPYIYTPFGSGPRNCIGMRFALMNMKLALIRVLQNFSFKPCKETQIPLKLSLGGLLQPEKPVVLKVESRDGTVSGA

[24] = biological target: Voltage-gated inwardly rectifying potassium channel KCNH2 (Homo sapiens, UniProt Q12809); test: Binding affinity to human ERG
Voltage-gated inwardly rectifying potassium channel KCNH2, sequence (Q12809 whole entry): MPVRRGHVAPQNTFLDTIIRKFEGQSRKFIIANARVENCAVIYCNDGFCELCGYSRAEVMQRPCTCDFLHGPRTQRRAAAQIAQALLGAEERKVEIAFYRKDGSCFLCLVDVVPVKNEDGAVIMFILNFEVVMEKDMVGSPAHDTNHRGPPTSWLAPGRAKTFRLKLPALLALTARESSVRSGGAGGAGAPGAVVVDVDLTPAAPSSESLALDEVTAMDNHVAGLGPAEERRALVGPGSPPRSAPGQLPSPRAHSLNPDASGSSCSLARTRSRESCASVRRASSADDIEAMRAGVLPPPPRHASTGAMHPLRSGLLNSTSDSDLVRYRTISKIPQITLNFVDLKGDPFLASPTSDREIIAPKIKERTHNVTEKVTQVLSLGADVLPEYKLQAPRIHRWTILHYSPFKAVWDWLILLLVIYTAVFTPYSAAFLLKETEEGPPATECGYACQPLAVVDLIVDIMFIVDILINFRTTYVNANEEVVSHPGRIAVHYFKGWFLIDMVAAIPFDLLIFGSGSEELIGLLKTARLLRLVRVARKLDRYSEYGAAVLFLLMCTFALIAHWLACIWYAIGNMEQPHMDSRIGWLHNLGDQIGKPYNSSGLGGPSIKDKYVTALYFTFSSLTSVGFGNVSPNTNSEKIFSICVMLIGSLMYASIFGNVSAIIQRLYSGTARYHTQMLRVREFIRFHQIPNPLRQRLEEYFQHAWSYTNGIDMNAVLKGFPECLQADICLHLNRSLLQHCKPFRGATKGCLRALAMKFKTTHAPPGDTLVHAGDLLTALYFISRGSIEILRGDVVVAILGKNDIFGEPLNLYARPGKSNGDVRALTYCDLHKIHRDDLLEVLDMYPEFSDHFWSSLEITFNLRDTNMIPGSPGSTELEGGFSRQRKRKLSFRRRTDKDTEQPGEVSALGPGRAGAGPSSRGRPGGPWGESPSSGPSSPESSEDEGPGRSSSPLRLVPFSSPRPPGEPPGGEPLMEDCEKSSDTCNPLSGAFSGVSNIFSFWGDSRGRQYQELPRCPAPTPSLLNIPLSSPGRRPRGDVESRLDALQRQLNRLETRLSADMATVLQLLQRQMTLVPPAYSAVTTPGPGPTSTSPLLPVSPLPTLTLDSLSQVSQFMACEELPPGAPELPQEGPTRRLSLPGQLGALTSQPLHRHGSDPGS

[25] = biological target: CYP3A4 (Homo sapiens, UniProt P08684); test: Inhibition of CYP3A4 (unknown origin) at 3 uM; assay type: ADME
CYP3A4, sequence (P08684 whole entry): as the sequence (P08684 whole entry) above

[26] = test system: Mus musculus; test: Toxicity in po dosed CrTac:NCR-Foxn1nu (NCR) nude mouse xenografted with human MOLM13 cells at dose that causing 100% tumor growth inhibition administered qd for 8 days; assay type: organism-based, MOLM-13; conditions: in vivo, 192 h
Summary of the method: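 Body weight tracked throughout the 8-day once-daily oral study in NCR nude mice carrying MOLM13 xenografts. Doses were 25, 50, 75 and 150 mg/kg, with a vehicle control.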

C[C@H]1CC[C@H](n2c3cnccc3c3cnc(Nc4ccc(N5CCC6(CC5)CCS(=O)(=O)C6)nn4)nc32)CC1
IC50 [1]: 0.004 µM
IC50 [2]: 1.63 µM
IC50 [3]: 0.005 µM
IC50 [4]: 0.032 µM
IC50 [5]: 10 µM
clearance [6]: 9 mL/min/kg
bioavailability [7]: 38%
concentration at 3 h [8]: 11.6 µM
IC50 [9]: 0.038 µM

C[C@H]1CC[C@H](n2c3cnccc3c3cnc(Nc4ccc(N5CCC6(CCC(=O)N6)CC5)cn4)nc32)CC1
IC50 [1]: 0.003 µM
IC50 [2]: 1.77 µM
IC50 [3]: 0.003 µM
IC50 [4]: 0.021 µM
IC50 [5]: 7.23 µM
clearance [6]: 21.7 mL/min/kg
bioavailability [7]: 48%
concentration at 3 h [8]: 14.7 µM
IC50 [9]: 0.031 µM

CNC(=O)c1cc(Oc2ccc(NC(=O)Nc3ccc(Cl)c(C(F)(F)F)c3)cc2)ccn1 [SORAFENIB]
IC50 [4]: 0.005 µM
IC50 [10]: > 3 µM
Activity [11]: 8.76%
Activity [12]: 84.6%
Activity [13]: 5.16%
IC50 [14]: > 3 µM
IC50 [9]: > 3 µM

CN(C)C1CCN(c2ccc(Nc3ncc4c5ccncc5n([C@H]5CC[C@H](C)CC5)c4n3)nn2)CC1
Ratio IC50 [15]: > 1000
IC50 [1]: 0.002 µM
IC50 [2]: 2.2 µM
IC50 [3]: 0.004 µM
IC50 [4]: 0.009 µM
IC50 [5]: 2.15 µM
clearance [6]: 10.2 mL/min/kg
bioavailability [7]: 28%
IC50 [16]: 0.052 µM
IC50 [17]: 0.023 µM
inhibition [18]: Dose-dependent effect
inhibition [19]: inactive
fCmax [20]: 0.024 µM
Cmax [21]: 0.13 µM
AUC [22]: 1.57 µM·h
concentration at 3 h [8]: 0.85 µM
IC50 [9]: 0.011 µM

Clc1nccc2c3cnc(Nc4ccc(N5CCNCC5)cn4)nc3n(C3CCCC3)c12
IC50 [1]: 0.004 µM
IC50 [2]: 3.3 µM
IC50 [3]: 0.005 µM
IC50 [4]: 0.009 µM
IC50 [5]: 2.1 µM
IC50 [23]: > 10 µM
clearance [6]: 28.3 mL/min/kg
IC50 [24]: 2 µM
inhibition at 3 µM [25]: < 10%
IC50 [9]: 0.063 µM

CN(C)C1CCN(c2ccc(Nc3ncc4c5ccncc5n([C@H]5CC[C@H](C)CC5)c4n3)nc2F)CC1
IC50 [1]: 0.001 µM
IC50 [2]: 2.68 µM
IC50 [3]: 0.0006 µM
IC50 [4]: 0.013 µM
IC50 [5]: 1.47 µM
clearance [6]: 20 mL/min/kg
bioavailability [7]: 88%
Activity [26]: Toxic
IC50 [9]: 0.016 µM

C[C@@H](O)CN(C)C1CCN(c2ccc(Nc3ncc4c5ccncc5n([C@H]5CC[C@H](C)CC5)c4n3)nn2)CC1
IC50 [2]: 1.54 µM
IC50 [4]: 0.004 µM
IC50 [5]: 0.91 µM
clearance [6]: 10 mL/min/kg
bioavailability [7]: 46%
Cmax [21]: 0.28 µM
AUC [22]: 3.24 µM·h
IC50 [9]: 0.009 µM

CC(=O)c1c(C)c2cnc(Nc3ccc(N4CCNCC4)cn3)nc2n(C2CCCC2)c1=O [PALBOCICLIB]
IC50 [4]: 0.096 µM
IC50 [10]: 0.14 µM
Activity [11]: 9.09%
Activity [12]: 16.95%
Activity [13]: 8.35%
IC50 [14]: 0.096 µM
IC50 [9]: 0.036 µM

COc1nc(Nc2ncc3c4ccncc4n([C@H]4CC[C@H](C)CC4)c3n2)ccc1N1CCC(N(C)C)CC1
IC50 [1]: 0.003 µM
IC50 [2]: 0.79 µM
IC50 [3]: 0.0002 µM
IC50 [4]: 0.002 µM
IC50 [5]: 1.12 µM
clearance [6]: 9.17 mL/min/kg
bioavailability [7]: 62%
Activity [26]: Toxic
IC50 [9]: 0.054 µM

C[C@H]1CC[C@H](n2c3cnccc3c3cnc(Nc4ccc(N5CCN(C(=O)CO)CC5)nn4)nc32)CC1
IC50 [1]: 0.003 µM
IC50 [2]: 1.05 µM
IC50 [3]: 0.008 µM
IC50 [4]: 0.037 µM
IC50 [5]: 1.19 µM
clearance [6]: 2 mL/min/kg
bioavailability [7]: 22%
concentration at 3 h [8]: 10.9 µM
IC50 [9]: 0.031 µM
